Laboratory results reported in ChEMBL document CHEMBL4334452, “Monosaccharide Analogues of Anticancer Peptide R-Lycosin-I: Role of Monosaccharide Conjugation in Complexation and the Potential of Lung Cancer Targeting and Therapy” (J Med Chem, 2019).
Active and inactive are the calls of the source. The calls are words filed in the database; no cut-off is given here. *1 amine or outer side, *2 acyl side, *3 side chain or, on linkers, in order; H or OH if unused. Where a SMILES comes first, the peptide text is derived from it. The star is where a group is joined. NH(CH2)3O(βDGlc) = OC[C@H]1O[C@@H](OCCCN*)[C@H](O)[C@@H](O)[C@@H]1O; Glutaryl = O=C(CCCC(=O)[*:2])[*:1]

What was measured:
[1] = system: A549; assay: Induction of apoptosis in human A549 cells assessed as late apoptotic cells at 8 uM measured after 4 hrs by Annexin V-FITC/propidium iodide staining-based flow cytometry (reference value: 3.61%); type: functional
Outline: (§1)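 A549 cells grown 24 h, trypsinized, then resuspended in medium with 8 µM peptide for 4 h at 37 °C. Cells washed with cold PBS, stained with Annexin V-FITC/PI, and analysed by flow cytometry.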

[2] = system: A549; assay: Induction of apoptosis in human A549 cells assessed as early apoptotic cells at 8 uM measured after 4 hrs by Annexin V-FITC/propidium iodide staining-based flow cytometry (reference value: 0.39%); type: functional; outline: as §1
[3] = system: A549; assay: Induction of mitochondrial membrane potential loss in human A549 cells at 15 uM measured after 24 hrs by JC1 staining based fluorescence microscopic analysis; type: functional, cell-based
Outline: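 A549 cells exposed to 15 µM peptide for 24 h, then stained with JC-1 kit. Monomer and aggregate emissions viewed by fluorescence microscopy; depolarization read as a rise in the green/red ratio, n=3.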

[4] = Drug uptake in spleen of Balb/c nu/nu mouse xenografted with human A549 cells expressing luciferase gene at 9 mg/kg, ip measured after 6 hrs by fluorescence assay; type: ADME, organism-based; conditions: in vivo
[5] = Drug uptake in spleen of Balb/c nu/nu mouse xenografted with human A549 cells expressing luciferase gene at 3 mg/kg administered intratumorally measured after 6 hrs by fluorescence assay; type: ADME, organism-based; conditions: in vivo, other
[6] = system: A549; assay: Induction of mitochondrial membrane disruption in human A549 cells assessed as increase in cytochrome C level in cytoplasm at 15 uM measured after 24 hrs by immunofluorescence assay; type: functional, cell-based
Outline: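 A549 cells given 15 µM peptide for 24 h, permeabilized 2 min with 0.5% Triton X-100 and blocked 30 min in 10% sheep serum/PBS. Anti-CytC (1:100) applied 2 h at RT, then fluorescent goat anti-mouse secondary (1:200) for 1 h. Confocal imaging; untreated cells served as control.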

[7] = system: A549; assay: Induction of morphological changes in human A549 cells assessed as cell shrinkage at 15 uM measured after 24 hrs by scanning electron microscopic analysis; type: functional, cell-based
[8] = system: A549; assay: Antitumor activity against human A549 cells expressing luciferase gene xenografted in Balb/c nu/nu mouse assessed as tumor growth inhibition at 3 mg/kg administered intratumorally every 3 days for four times measured on day 12 by bioluminescent imaging analysis; type: functional, organism-based
Outline: (§2)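 Male BALB/c nu/nu mice, 4-6 weeks old, with subcutaneous A549-luciferase xenografts. Treatment began when tumors reached 100-200 mm³, five per group. Peptide was injected intratumorally at 3 mg/kg in 100 µL every 3 days for 4 doses; 100 µL PBS was the control. Bioluminescent imaging on day 12, with tumor size and body weight monitored.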

[9] = system: HEK-293T; assay: Cytotoxicity against HEK293T cells assessed as reduction in cell viability measured after 24 hrs by CCK8 assay; type: cell-based, Homo sapiens; conditions: Homo sapiens, HEK-293T
Outline: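 Cells (A549, H460, H1437, PC-3, HGC-27, MDA-MB-231, HEK-293T, L-02) seeded at about 2×10^3/well and grown overnight. Treated 24 h with a peptide concentration series in serum-free medium. Viability by CCK-8; IC50 taken as 50% inhibition versus untreated cells. Average of three experiments, each in triplicate.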

[10] = system: A549; assay: Antitumor activity against human A549 cells expressing luciferase gene xenografted in Balb/c nu/nu mouse assessed as tumor growth inhibition at 9 mg/kg, ip administered every 2 days for seven times measured on day 14 by bioluminescent imaging analysis; type: functional, organism-based
Outline: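 Male BALB/c nu/nu mice, 4-6 weeks old, carrying subcutaneous A549-luciferase xenografts in the right back. Dosing started when tumors reached 100-200 mm³ (day 0), five per group. Peptide was given at 9 mg/kg i.p. in 200 µL every other day for 7 doses; PBS served as control. Bioluminescent imaging on day 14; tumor size and body weight tracked. Tumors fixed in paraformaldehyde, paraffin-sectioned, TUNEL-stained.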

[11] = system: A549; assay: Induction of apoptosis in human A549 cells assessed as viable cells at 8 uM measured after 4 hrs by Annexin V-FITC/propidium iodide staining-based flow cytometry (reference value: 95.4%); type: functional; conditions: A549, 4 h, read-out: Activity; outline: as §1
[12] = Toxicity in Balb/c nu/nu mouse xenografted with human A549 cells expressing luciferase gene assessed as change in body weight at 3 mg/kg administered intratumorally every 3 days for four times measured on day 12; type: organism-based; conditions: in vivo, other, 72 h
Outline: (§3)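 Male BALB/c nu/nu mice, 4–6 weeks old, carrying subcutaneous A549-luciferase tumours (right back, cells in sterile PBS), dosed at a tumour size of 100–200 mm³; five per group, PBS controls. Two regimens: 9 mg/kg i.p. (200 µL) every other day ×7, ended day 14; or 3 mg/kg intratumoral (100 µL) every 3 days ×4, ended day 12. Body weight was monitored throughout.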

[13] = target: T1, Solute carrier family 2, facilitated glucose transporter member 1 (Homo sapiens) (UniProt P11166); assay: Binding affinity to GLUT1 in 3D spheroids of human A549 cells assessed as cytotoxicity by measuring reduction in cell viability at 30 uM treated every 2 days for 6 days by CCK8 assay; type: cell-based
T1 sequence (whole entry): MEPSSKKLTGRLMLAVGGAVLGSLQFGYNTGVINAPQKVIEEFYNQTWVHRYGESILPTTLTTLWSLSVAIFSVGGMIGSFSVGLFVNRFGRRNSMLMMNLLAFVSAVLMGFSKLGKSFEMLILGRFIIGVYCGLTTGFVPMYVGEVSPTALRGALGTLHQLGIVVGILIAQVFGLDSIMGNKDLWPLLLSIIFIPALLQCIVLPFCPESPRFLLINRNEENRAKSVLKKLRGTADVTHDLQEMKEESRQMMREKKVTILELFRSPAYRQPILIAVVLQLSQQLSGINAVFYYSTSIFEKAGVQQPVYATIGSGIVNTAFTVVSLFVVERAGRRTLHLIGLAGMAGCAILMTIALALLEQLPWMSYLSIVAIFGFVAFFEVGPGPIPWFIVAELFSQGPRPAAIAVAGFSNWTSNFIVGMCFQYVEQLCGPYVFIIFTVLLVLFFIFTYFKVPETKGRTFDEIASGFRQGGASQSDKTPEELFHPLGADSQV
Outline: (§4)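 A549 3D spheroids, one per well, in 10% medium with peptide at 30 µM final. Dosed at day 0, then re-added at days 2 and 4, for 6 days total. Spheroids washed thrice, then imaged and sized at days 0, 3 and 6. Viability read by CCK-8.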

[14] = system: A549; assay: Antitumor activity against human A549 cells expressing luciferase gene xenografted in Balb/c nu/nu mouse assessed as reduction in tumor volume at 3 mg/kg administered intratumorally every 3 days for four times measured on day 12 by bioluminescent imaging analysis; type: functional, organism-based; outline: as §2
[15] = Toxicity in Balb/c nu/nu mouse xenografted with human A549 cells expressing luciferase gene assessed as change in body weight at 9 mg/kg, ip administered every 2 days for seven times measured on day 14; type: organism-based; conditions: in vivo, 48 h; outline: as §3
[16] = system: A549; assay: Induction of morphological changes in 3D spheroids of human A549 cells assessed as disruption of cell morphology at 30 uM treated every 2 days for 6 days measured every 3 days during compound dosing by microscopic analysis; type: functional, cell-based; outline: as §4
[17] = system: A549; assay: Induction of morphological changes in 3D spheroids of human A549 cells assessed as reduction in spheroid volume at 30 uM treated every 2 days for 6 days measured every 3 days during compound dosing by microscopic analysis; type: functional, cell-based; outline: as §4

Drug uptake [4] | Drug uptake [5] | SMILES | Activity [1] [%] | Activity [2] [%] | Activity [3] | Activity [6] | Activity [7] | TGI [8] | IC50 [9] [µM] | TGI [10] | viability at 8 µM [11] [%] | Activity [12] | Activity [13] | Activity [14] | Activity [15] | Activity [16] | Activity [17]
Active | Active | CC[C@H](C)[C@H](NC(=O)[C@H](Cc1ccccc1)NC(=O)[C@H](CCCNC(=N)N)NC(=O)[C@H](C)NC(=O)[C@@H](NC(=O)[C@H](CO)NC(=O)[C@H](CCCNC(=N)N)NC(=O)[C@H](CCSC)NC(=O)[C@H](C)NC(=O)[C@H](CCCNC(=N)N)NC(=O)[C@H](Cc1ccccc1)NC(=O)[C@H](Cc1c[nH]c2ccccc12)NC(=O)CNC(=O)[C@@H](N)CCCNC(=N)N)[C@@H](C)CC)C(=O)N[C@@H](C)C(=O)N[C@@H](CCCNC(=N)N)C(=O)N[C@@H](CCC(=O)O)C(=O)N[C@@H](CCCNC(=N)N)C(=O)N[C@@H](CC(C)C)C(=O)N[C@@H](CCCNC(=N)N)C(=O)N[C@@H](CCC(=O)O)C(=O)N[C@@H](Cc1cnc[nH]1)C(=O)N[C@@H](CC(C)C)C(=O)O (H-RGWFRAMRSIARFIARERLREHL-OH) | 9.87 | 0.63 | Active | Active | Active | Active | 25.8 | Active | 88.8 | Non-Toxic | Active | Active | Non-Toxic | Active | Active
Active | Active | CC[C@H](C)[C@H](NC(=O)[C@H](Cc1ccccc1)NC(=O)[C@H](CCCNC(=N)N)NC(=O)[C@H](C)NC(=O)[C@@H](NC(=O)[C@H](CO)NC(=O)[C@H](CCCNC(=N)N)NC(=O)[C@H](CCSC)NC(=O)[C@H](C)NC(=O)[C@H](CCCNC(=N)N)NC(=O)[C@H](Cc1ccccc1)NC(=O)[C@H](Cc1c[nH]c2ccccc12)NC(=O)CNC(=O)[C@H](CCCNC(=N)N)NC(=O)CCCC(=O)NCCCO[C@@H]1O[C@H](CO)[C@@H](O)[C@H](O)[C@H]1O)[C@@H](C)CC)C(=O)N[C@@H](C)C(=O)N[C@@H](CCCNC(=N)N)C(=O)N[C@@H](CCC(=O)O)C(=O)N[C@@H](CCCNC(=N)N)C(=O)N[C@@H](CC(C)C)C(=O)N[C@@H](CCCNC(=N)N)C(=O)N[C@@H](CCC(=O)O)C(=O)N[C@@H](Cc1cnc[nH]1)C(=O)N[C@@H](CC(C)C)C(=O)O ({NH(CH2)3O(βDGlc)-Glutaryl}-RGWFRAMRSIARFIARERLREHL-OH) | 38.49 | 1.1 | Active | Active | Active | Active | 37.4 | Active | 59.8 | Non-Toxic | Active | Active | Non-Toxic | Active | Active
